Source: publication PMC11408085 (Biochemistry, 2024)
Like-named read-outs stand apart in the source and are kept apart here.

What was measured:
[1] = biological target: T1, E91K/K116E variant of IYD (Haliscomenobacter hydrossis, UniProt F4KU78, E91K/K116E); experiment: Affinity of ligands to E91K/K116E variant of IYD; type: binding
[2] = biological target: T1, E91K/K116E variant of IYD; experiment: Catalytic dehalogenation by E91K/K116E variant of IYD; type: biochemical
[3] = biological target: T2, IYD from Haliscomenobacter hydrossis (Haliscomenobacter hydrossis, UniProt F4KU78); details: for fold change in t1/2: relative to IYD without ligand (10 min); for protection of IYD against trypsin: fluorinated ligands, saturating concentration; for fold increase in t1/2: O2N ligands, relative to IYD without ligand
T2 sequence (F4KU78 1-222): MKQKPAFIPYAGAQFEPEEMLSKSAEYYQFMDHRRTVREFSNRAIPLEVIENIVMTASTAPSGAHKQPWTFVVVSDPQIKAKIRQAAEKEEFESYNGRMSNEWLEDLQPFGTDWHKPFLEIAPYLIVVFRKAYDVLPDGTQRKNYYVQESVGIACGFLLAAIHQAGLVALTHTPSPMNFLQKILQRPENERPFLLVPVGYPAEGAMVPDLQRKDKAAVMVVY

[4] = biological target: T1, E91K/K116E variant of IYD; experiment: Limited proteolysis of E91K/K116E variant of IYD by trypsin; details: relative to absence of ligands
[5] = biological target: T3, trypsin from bovine pancreas (Bos taurus, UniProt P00760); experiment: Potential inhibition of trypsin by ligands of IYD; type: biochemical; details: DL-BAPNA as substrate; for inhibition of trypsin: ligand at concentration saturating IYD
T3 sequence (P00760 24-246): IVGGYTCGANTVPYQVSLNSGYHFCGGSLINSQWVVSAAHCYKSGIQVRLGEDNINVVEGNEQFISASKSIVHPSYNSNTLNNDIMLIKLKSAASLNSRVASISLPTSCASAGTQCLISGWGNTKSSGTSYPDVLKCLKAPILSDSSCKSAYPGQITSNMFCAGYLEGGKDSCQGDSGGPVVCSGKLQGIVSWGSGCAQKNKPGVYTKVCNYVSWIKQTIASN
How it was run: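 4-Nitroaniline formation read at 405 nm (ε = 9920 M⁻¹cm⁻¹) every 15 s for 5 min. Rate taken by linear regression over the first 2 min. Repeated independently twice.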

[6] = biological target: T2, IYD from Haliscomenobacter hydrossis; details: IYD with FMNox; ref Kozyryev et al.[26]; cited from earlier work
[7] = biological target: T2, IYD from Haliscomenobacter hydrossis; details: deiodination; ref Kozyryev et al.[26]; cited from earlier work
[8] = biological target: T2, IYD from Haliscomenobacter hydrossis; experiment: biochemical; type: binding
[9] = biological target: T2, IYD from Haliscomenobacter hydrossis; experiment: Redox titration of IYD in the presence of substrate analogues; details: for two-electron potential of IYD: in presence of ligand, −200 mV in absence of ligands; for formation of FMNsq during reductive titration: saturating ligand, anaerobic, pH 7.4, 25 °C
[10] = biological target: T2, IYD from Haliscomenobacter hydrossis; experiment: Catalytic deiodination; type: biochemical; details: for kcat (s^−1) × 10^−2 / Km: deiodination, 100 mM potassium phosphate pH 7.4, 25 °C
[11] = biological target: T2, IYD from Haliscomenobacter hydrossis; type: biochemical; details: equimolar concentrations of substrate, anaerobic
[12] = substrate: N[C@H](Cc1ccc(O)c(I)c1)C(=O)O; experiment: Catalytic deiodination; type: biochemical, Haliscomenobacter hydrossis; details: other: deiodination, 100 mM potassium phosphate pH 7.4, 25 °C
[13] = substrate: O=C(O)[C@@H](O)Cc1ccc(O)c(I)c1; experiment: Catalytic deiodination; type: biochemical, Haliscomenobacter hydrossis; details: other: deiodination, 100 mM potassium phosphate pH 7.4, 25 °C
[14] = IYD with FMNox, 110 mM potassium phosphate pH 7.4, 25 °C

## N[C@@H](Cc1ccc(O)c(I)c1)C(=O)O [I-Tyr, L-3-iodotyrosine, reference compound]
[1]
  Kd: 85 ± 14 µM
[2]
  catalytic dehalogenation: No catalytic dehalogenation could be detected
[3]
  fold change in t1/2: 2.2
[4]
  protection of variant from trypsin: over a twofold protection
[5]
  inhibition of trypsin: not due to general inhibition of trypsin
[6]
  Kd: 5.7 ± 0.4 µM
[7]
  Km: 49 ± 10 µM
  kcat (s^−1) × 10^−2: 60 ± 0.5 s^−1 × 10^−2

## NC(=O)[C@@H](N)Cc1ccc(O)c(F)c1 [F-tyrosinamide]
[8]; [14]
  Kd: 77 ± 3 µM
[3]
  protection of IYD against trypsin: protected IYD against trypsin
[9]
  two-electron potential of IYD: −236 mV
  formation of FMNsq during reductive titration: not detected

## O=C(O)[C@@H](O)Cc1ccc(O)c(I)c1 [I-HPLA, (S)-3-(4-hydroxy-3-iodophenyl)lactic acid]
[8]
  Kd: > 3000 µM

## O=C(O)CCc1ccc(O)c(I)c1 [I-HPPA, 3-(4-hydroxy-3-iodophenyl)propanoic acid]
[8]
  Kd: > 4000 µM
[8]; IYD with FMNox
  decrease in affinity relative to I-Tyr: at least 700 fold
[10]
  kcat (s^−1) × 10^−2: <9.3 × 10^−3^e s^−1 × 10^−2
[10]; set by detection limit of deiodinated product HPPA
  kcat as percentage of that for I-Tyr: ≤ 0.015%

## NCCc1ccc(O)c(I)c1 [I-tyramine]
[8]; [14]
  Kd: 99 ± 10 µM
[10]
  decrease in kcat for dehalogenation relative to I-Tyr: more than 30 fold
  decrease in kcat/Km of dehalogenation relative to I-Tyr: more than 900 fold
  Km: 1470 ± 450 µM
  kcat (s^−1) × 10^−2: 1.8 ± 0.3 s^−1 × 10^−2
[3]
  fold change in t1/2: 2.7

## NCCc1ccc(O)c(F)c1 [F-tyramine]
[8]; [14]
  Kd: 730 ± 140 µM
[3]
  protection of IYD against trypsin: protected IYD against trypsin
[5]
  inhibition of trypsin: inhibited trypsin
[9]
  two-electron potential of IYD: −225 mV
  formation of FMNsq during reductive titration: not detected

## NC(=O)C(N)Cc1ccc(O)c(I)c1 (stereo not shown) [I-tyrosinamide]
[8]; [14]
  Kd: 7 ± 0.2 µM
[10]
  decrease in kcat for dehalogenation relative to I-Tyr: more than 30 fold
  decrease in kcat/Km of dehalogenation relative to I-Tyr: more than 900 fold
  Km: 2410 ± 410 µM
  kcat (s^−1) × 10^−2: 1.7 ± 0.2 s^−1 × 10^−2
[3]
  fold change in t1/2: 2.7

## N[C@@H](Cc1ccc(O)c(F)c1)C(=O)O [F-Tyr, L-3-fluorotyrosine, reference compound]
[8]
  Kd: 97 ± 3 µM
[8]; IYD with FMNox
  decrease in affinity relative to I-Tyr: more than 10 fold
[9]
  formation of FMNsq during reductive titration: consistent with the neutral form of FMNsq

## NCCc1ccc(O)c([N+](=O)[O-])c1 [O2N-tyramine]
[8]; IYD with FMNox
  weakening of binding relative to O2N-Tyr: 70 fold
[8]; [14]
  Kd: 280 ± 10 µM
[3]
  fold increase in t1/2: 2.7
[11]
  ability to oxidize reduced IYD (FMNhq): capable of oxidizing FMNhq to regenerate the initial FMNox spectrum

## N[C@H](Cc1ccc(O)c(I)c1)C(=O)O [D-I-Tyr, D-3-iodotyrosine]
[8]
  Kd: 270 ± 15 µM
[1]
  Kd: 200 ± 30 µM
[2]
  catalytic dehalogenation: No catalytic dehalogenation could be detected
[3]
  fold change in t1/2: 0.62
[4]
  protection of variant from trypsin: over a twofold protection
[5]
  inhibition of trypsin: mild inhibitor of trypsin

## NC(=O)[C@@H](N)Cc1ccc(O)c([N+](=O)[O-])c1 [O2N-tyrosinamide]
[8]; [14]
  Kd: 2.4 ± 0.1 µM
[3]
  fold increase in t1/2: 3.0
[5]
  inhibition of trypsin: not the consequence of a general inhibition of trypsin
[11]
  ability to oxidize reduced IYD (FMNhq): capable of oxidizing FMNhq to regenerate the initial FMNox spectrum

## O=C(O)[C@@H](O)Cc1ccc(O)c([N+](=O)[O-])c1 [O2N-HPLA, (S)-3-(4-hydroxy-3-nitrophenyl)lactic acid]
[8]
  Kd: 180 ± 4 µM
[3]
  fold increase in t1/2: 2.1
[5]; ligand at twice its Kd value
  inhibition of trypsin catalysis: no more than 25%
[11]
  ability to oxidize reduced IYD (FMNhq): capable of oxidizing FMNhq to regenerate the initial FMNox spectrum

B1: IYD from Haliscomenobacter hydrossis (Haliscomenobacter hydrossis DSM 1100) (protein)
chain: MKQKPAFIPYAGAQFEPEEMLSKSAEYYQFMDHRRTVREFSNRAIPLEVIENIVMTASTAPSGAHKQPWTFVVVSDPQIKAKIRQAAEKEEFESYNGRMSNEWLEDLQPFGTDWHKPFLEIAPYLIVVFRKAYDVLPDGTQRKNYYVQESVGIACGFLLAAIHQAGLVALTHTPSPMNFLQKILQRPENERPFLLVPVGYPAEGAMVPDLQRKDKAAVMVVY
[12]
  Km: 7900 ± 4000 µM
  kcat: 0.027 ± 0.01 s⁻¹
  kcat/Km: 3.4 ± 1 M⁻¹ s⁻¹
[13]
  Km: 270 ± 30 µM
  kcat: 0.013 ± 0.001 s⁻¹
  kcat/Km: 47 ± 5 M⁻¹ s⁻¹
